Screening data (PubChem)
TAAR1 antag: human TAAR1 antagonists, primary screen, Fluo-8 calcium fluorescence, CHO RD-HGA16 cells; inhibition, % at 3 µM; Trace amine-associated receptor 1 (Homo sapiens), Q96RJ0; actives 1.5% (n = 360,000); antagonist;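 active means inhibition above a per-plate cutoff, the mean inhibition of test compounds on that plate plus 3 SD, cut at about 49% in these data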
Target sequence (Q96RJ0 whole entry, looked up): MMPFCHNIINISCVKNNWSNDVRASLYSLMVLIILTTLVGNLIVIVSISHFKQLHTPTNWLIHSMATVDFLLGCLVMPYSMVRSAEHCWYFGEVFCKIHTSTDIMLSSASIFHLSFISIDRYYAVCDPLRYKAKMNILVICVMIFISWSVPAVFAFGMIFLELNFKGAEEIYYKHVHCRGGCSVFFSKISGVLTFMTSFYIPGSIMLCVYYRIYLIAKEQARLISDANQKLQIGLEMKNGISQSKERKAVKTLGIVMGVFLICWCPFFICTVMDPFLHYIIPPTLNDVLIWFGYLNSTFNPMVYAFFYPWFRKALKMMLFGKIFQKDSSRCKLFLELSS
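Material: RD-HGA16 CHO cells with stable hTAAR1 and Gα16; Dosing: single nominal final test compound concentration of 3 µM; Schedule: seeding 17-24 h prior, 75-min 37 °C, 30-min RT dye loading; Detection: kinetic Fluo-8 calcium fluorescence measurement; Measure: % inhibition from peak post-agonist over basal fluorescence ratio; Benchmarks: vehicle and agonist controls.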
GPR7 antag: GPR7 receptor antagonists, primary screen, cell-based, fluorescence, single concentration; GPR7-expressing cells, fluorescence antagonist assay; inhibition, % at 4.4 µM; actives 1.1% (n = 290,000); AID 1861, 2009; in the data active means inhibition above about 16%, passing the limit was not always enough;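 further: cells stimulated with the agonist NPW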
Target sequence (P48145 whole entry, looked up): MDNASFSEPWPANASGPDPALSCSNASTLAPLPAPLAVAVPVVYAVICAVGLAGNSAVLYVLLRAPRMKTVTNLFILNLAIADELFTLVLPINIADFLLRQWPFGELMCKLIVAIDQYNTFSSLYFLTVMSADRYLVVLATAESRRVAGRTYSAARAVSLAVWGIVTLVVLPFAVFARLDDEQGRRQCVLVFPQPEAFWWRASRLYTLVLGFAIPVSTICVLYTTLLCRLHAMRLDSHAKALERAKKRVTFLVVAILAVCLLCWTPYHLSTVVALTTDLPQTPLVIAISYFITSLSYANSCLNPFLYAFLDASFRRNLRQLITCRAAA
OX1R antag-1: antagonists of human orexin 1 receptor (OX1R); Orexin/Hypocretin receptor type 1 (Homo sapiens), O43613; OX1R-expressing cells, FRET antagonist read-out; inhibition, % at 6.6 µM; actives 1.8% (n = 330,000); AID 485270, 2010; in the data active means inhibition mostly above about 38%, no sharp cut-off; inactive means mostly below about 40%
CHO parental Ca: ATP-evoked calcium signal inhibitors, parental CHO, primary screen, counter-screen for OX1R antagonist project, cell-based, fluorescence, Fluo-8 calcium dye | parental CHO-K1, ATP-induced calcium, Fluo-8 fluorescence | actives 0.63% (n = 330,000) | inhibition, % at 5.6 µM | AID 463079, 2010;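 active means inhibition above that plate's mean sample inhibition plus 3 SD, cut at about 26% in these data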
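Test system: untransfected parental CHO cell line; also added: ATP stimulus; dosing: 5.6 µM, single dose; signal: calcium-sensitive Fluo-8 fluorescence; measure: percent inhibition of ATP-evoked calcium rise, normalized to controls; benchmarks: low control ATP plus DMSO, high control DMSO only; replication: one well per compound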
OX1R antag-2: OX1R (HCRTR1) antagonists, primary screen, fluorescence, CHO/OX1R cells, Fluo-8 calcium, orexin A; inhibition, % at 5 µM; Fluo-8 calcium fluorescence; actives 0.43% (n = 330,000); Orexin/Hypocretin receptor type 1 (Homo sapiens), O43613;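 active means inhibition above its plate's threshold, mean inhibition of all tested compounds on the plate plus 3 SD, cut at about 37% in these data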
TAAR1 agonist: human TAAR1 agonists, primary screen, Fluo-8 calcium fluorescence, CHO RD-HGA16 cells. actives 0.99% (n = 360,000). AID 624467, 2012. activation, % at 3 µM. vehicle wells 0%, saturating PEA agonist 100%;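 active means activation above the mean activation of all test compounds in the run plus 3 SD, cut at about 38% in these data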
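Test system: RD-HGA16 (CHO) cells co-expressing Gα16 and hTAAR1; dosing: one-point dosing at 3 µM (nominal); timing: 17-24 h seeding, 75 min 37 °C dye, 30 min RT; signal: kinetic Fluo-8 calcium fluorescence; read-out basis: % activation relative to PEA EC100 response; controls: DMSO and PEA EC100; replicates: n 1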
Each line names hits and unclear results; the compound was inactive in the other large screens. Rows were chosen to be rich in hits. Some 4.6% of all compounds tested hit in one or more screens of this group.

CN(Cc1nc2ccccc2c(=O)[nH]1)C(=O)c1cc(-c2ccc(Br)cc2)nc2ccccc12	TAAR1 antag 50 (no result: GPR7 antag, OX1R antag-1, CHO parental Ca, OX1R antag-2)
C/C(=N/NC(=O)c1cc2ccccc2cc1O)C1C(=O)c2ccccc2C1=O	OX1R antag-1 65
CC(C)(C)c1ccc(C(=O)Nc2cccnc2)cc1	none
CN(C(=O)c1cccnc1)c1nc(-c2ccccc2)cs1	CHO parental Ca 51
Fc1ccccc1CNC(=S)NC1CCCCC1	none (no result: OX1R antag-1, CHO parental Ca, OX1R antag-2)
COC(=O)CCNS(=O)(=O)c1ccc2nsnc2c1	OX1R antag-1 63 (no result: GPR7 antag)
O=C(NCc1ccco1)C(c1ccncc1)N(C(=O)Cc1cccs1)c1ccccc1 (centres undefined)	none
CCCN1CCN(C(=S)Nc2ccccc2C(F)(F)F)CC1	none
Cc1noc(C)c1C(=O)OCC(=O)Nc1ncc(C(F)(F)F)cc1Cl	none (no result: GPR7 antag)
COc1ccc(C)cc1NC(=O)C1CCCN1S(=O)(=O)c1ccccc1F (centres undefined)	OX1R antag-1 51.7 (no result: GPR7 antag)
CCCSc1nc(C)cc(C)c1S(=O)(=O)c1ccccc1C	OX1R antag-2 54
COc1ccc(CCNC(=O)c2[nH]c(C)c(C(C)=O)c2C)cc1	none
CC(=O)N(Cc1ccccc1)c1ncc2c(n1)c(=O)c(C#N)c1ccccn12	OX1R antag-1 63
CN1c2ccccc2SC2C(c3ccccc3)=NOC21 (centres undefined)	none (no result: GPR7 antag, OX1R antag-1, CHO parental Ca, OX1R antag-2)
S=C(NCc1ccccc1)NCc1cccc(Cl)c1	none (no result: OX1R antag-1, CHO parental Ca, OX1R antag-2)
O=C(O)c1ccccc1C(=O)Nc1ccc(Oc2cccc(C(F)(F)F)c2)nc1	none
Cc1noc(C)c1COc1cccc(C(=O)Nc2ccc(OCc3ccccc3)cc2)c1	none
Cc1ccc(NS(=O)(=O)c2ccc(C(=O)Nc3nncs3)cc2)cc1	none (no result: GPR7 antag)
CN(Cc1ccccc1)C(=O)c1cccnc1	none
Cc1nn(Cc2ccc(Cl)cc2)c(C)c1NC(=O)C1CC=CCC1C(=O)O (centres undefined)	none
C=CC[C@H](CC(=O)N(CCO)Cc1ccccc1)C(=O)N[C@H](COC(=O)[C@@H](CC=C)Cc1ccc(F)cc1)Cc1c[nH]c2ccccc12	TAAR1 antag 58.6 (no result: GPR7 antag)
O=C(NCc1ccco1)c1ccc(Cl)c(S(=O)(=O)Nc2ccccc2)c1	none
Cc1cc(C)cc(-n2cccc2/C=C2/C(=N)N3C(=NC2=O)SN=C3S(C)(=O)=O)c1	OX1R antag-1 51
O=C(c1ccc(F)cc1)n1c(NCc2ccccc2)n[nH]c1=S	none
c1ccc(CCNc2ncnc3ccccc23)cc1	CHO parental Ca 32
Cc1ccc(OCCCC(=O)N(C)CC(=O)Nc2ccccc2Br)cc1	none (no result: GPR7 antag)
COc1ccc(/C=C/C(=O)NC(=S)Nc2cc([N+](=O)[O-])ccc2O)cc1OC	OX1R antag-1 60
Cc1cc(C)n2nc(Sc3ncccc3[N+](=O)[O-])nc2n1	OX1R antag-1 45.1
Cc1ccccc1NC(=O)CSc1nnc2ccc(-c3ccccn3)nn12	OX1R antag-1 55 (no result: GPR7 antag)
COc1ccc(S(=O)(=O)N(C)[C@H]2C[C@H]3c4cc(-c5ccccc5)ccc4CCN3C(=O)[C@H]2[C@H](C)O)cc1	TAAR1 antag 56.0 (no result: GPR7 antag, OX1R antag-1, CHO parental Ca, OX1R antag-2)
C[C@H](CO)N1C[C@H](C)[C@@H](CN(C)C(=O)Nc2ccccc2)Oc2c(NC(=O)Nc3ccc(C(F)(F)F)cc3)cccc2C1=O	TAAR1 antag 49 (no result: GPR7 antag)
CCC(=O)c1ccc(OCC(=O)Nc2nc(C)cs2)cc1	none (no result: GPR7 antag)
CCc1nnc(N/N=C/c2ccc(-c3ccc([N+](=O)[O-])cc3)o2)n1N	none
O=C(O)c1ccccc1Nc1cc(Cl)c2nonc2c1[N+](=O)[O-]	OX1R antag-1 60.9
CCCN(CC(=O)Nc1ccc(F)c(F)c1F)C(=O)c1ccc(N2CCCC2=O)cc1	none (no result: GPR7 antag)
NS(=O)(=O)c1ccc(NC(=O)Nc2ccc(Cl)cc2)cc1	TAAR1 agonist 41
Cc1ccc2c(c1)N(C(=O)CCC(=O)N1CCN(c3cccc(C)c3C)CC1)CCO2	OX1R antag-1 39.7
C#CCOCCOCCOCCNc1nc(N2CCN(C(=O)CCCCCCCCCCNC(=O)Cn3cc(C[C@@H](C)O)nn3)CC2)nc(N2CCN(C(=O)CCCCCCCCCCNC(=O)[C@H](CO)n3cc(CCCSC)nn3)CC2)n1	TAAR1 antag 49.1 (no result: GPR7 antag)
C=CCn1c(SCC(=O)c2cccs2)nc2sc(CC)cc2c1=O	CHO parental Ca 56, OX1R antag-2 51
CC(=O)Nc1ccc(S(=O)(=O)NCCC(=O)Nc2ccc(C)c(F)c2)cc1	none
CC(=O)c1c(C)[nH]c(C(=O)OCC(=O)Nc2cc(Cl)ccc2[N+](=O)[O-])c1C	TAAR1 antag 51.1, OX1R antag-1 48.4, CHO parental Ca 26.8
CCOc1ccc(NC(=O)C(=O)NCCN2CCN(S(=O)(=O)c3ccccc3)CC2)cc1	none
CC(C)(C)N(Cc1ccccc1)C(=O)COC(=O)CNC(=O)c1ccco1	none (no result: GPR7 antag)
COC(=O)N/N=C(\C)c1cccs1	none
N#CC1=C(SCC(=O)NC2CC2)NC(=O)C(C#N)C12CCCCC2 (centres undefined)	none
CCOC(=O)c1c(C)[nH]c(C)c1S(=O)(=O)NCc1ccccc1C	OX1R antag-1 50
CCS(=O)(=O)Nc1cccc(-c2ccc3nnc(-c4cccnc4)n3n2)c1	OX1R antag-1 35
O=[S@]1Oc2ccccc2-c2ccccc21	TAAR1 agonist 51 (no result: GPR7 antag)
N=c1c(C(=O)NCCN2CCOCC2)cc2c(=O)n3ccccc3nc2n1CCc1ccccc1	OX1R antag-1 62
O=C(COCc1ccccc1)N[C@@H](Cc1ccc(O)cc1)C(=O)O	none
CC(=O)c1ccc(OCc2ccc(C(=O)c3ccccc3)cc2)cc1	CHO parental Ca 49
Cc1cc(NC(=O)c2c(F)cccc2F)n(-c2nc3ccccc3[nH]2)n1	none
O=C(c1ccccc1)C1CCN(C(=O)c2cccs2)CC1	none
CCN(CC(=O)NC)S(=O)(=O)c1ccc(C)cc1	none
CC1CN(S(=O)(=O)c2ccc(NC(=O)c3cc(-c4ccccc4O)n[nH]3)cc2)CC(C)O1 (centres undefined)	none
CC(C)C(c1nnnn1Cc1ccco1)N1CCN(c2nc3ccccc3s2)CC1 (centres undefined)	TAAR1 antag 54.6
